In ChEMBL document CHEMBL1143122, “Novel analogs of D-e-MAPP and B13. Part 1: synthesis and evaluation as potential anticancer agents” (Bioorg Med Chem, 2008):

Assays:
[1] = test system: U-251; test: Antiproliferative activity against human U251 cells after 48 hrs; type: functional; conditions: U-251, 48 h
Method in brief: (§1)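 NCI 60-cell-line screen. Lines grown in RPMI 1640 with 5% fetal bovine serum and 2 mM L-glutamine, plated at 5,000–40,000 cells/well according to doubling time, left 24 h at 37 °C in 5% CO2. Drug stocks in DMSO at 400-fold the top final concentration. Five 10-fold dilutions, 10−4 to 10−8 M, incubated 48 h. Growth read spectrophotometrically as net protein; GI50 taken as 50% reduction.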

[2] = test system: SK-MEL-5; test: Antiproliferative activity against human SKMEL5 cells after 48 hrs; type: functional; conditions: SK-MEL-5, 48 h
Method in brief: (§2)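 NCI 60-cell screen. Cells were grown in RPMI 1640 with 5% FBS and 2 mM L-glutamine, then plated at 5,000–40,000 cells/well according to doubling time and preincubated for 24 h at 37 °C in 5% CO2. Compounds were dissolved in DMSO at 400× the top final concentration and tested at five 10-fold dilutions from 10−4 to 10−8 M for 48 h. Growth was read spectrophotometrically; GI50 is 50% net protein reduction.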

[3] = test system: IGROV-1; test: Antiproliferative activity against human IGROV1 cells after 48 hrs; type: functional; conditions: IGROV-1, 48 h; method in brief: as §2
[4] = test system: SK-OV-3; test: Antiproliferative activity against human SKOV3 cells after 48 hrs; type: functional; conditions: SK-OV-3, 48 h; method in brief: as §2
[5] = test system: 786-0; test: Antiproliferative activity against human 786-0 cells after 48 hrs; type: functional; conditions: 786-0, 48 h; method in brief: as §2
[6] = test system: CAKI-1; test: Antiproliferative activity against human CAKI1 cells after 48 hrs; type: functional; conditions: CAKI-1, 48 h; method in brief: as §2
[7] = test system: SN12C; test: Antiproliferative activity against human SN12C cells after 48 hrs; type: functional; method in brief: as §2
[8] = test system: TK-10; test: Antiproliferative activity against human TK10 cells after 48 hrs; type: functional; conditions: TK-10, 48 h; method in brief: as §1
[9] = test system: UO-31; test: Antiproliferative activity against human UO31 cells after 48 hrs; type: functional; conditions: UO-31, 48 h; method in brief: as §1
[10] = test system: PC-3; test: Antiproliferative activity against human PC3 cells after 48 hrs; type: functional; conditions: PC-3, 48 h; method in brief: as §2
[11] = test system: DU-145; test: Antiproliferative activity against human DU145 cells after 48 hrs; type: functional; conditions: DU-145, 48 h; method in brief: as §2
[12] = Antiproliferative activity against human NCI-ADR-RES cells after 48 hrs; type: functional; method in brief: as §2
[13] = test system: Hs-578T; test: Antiproliferative activity against human HS578T cells after 48 hrs; type: functional; method in brief: as §2
[14] = test system: BT-549; test: Antiproliferative activity against human BT549 cells after 48 hrs; type: functional; conditions: BT-549, 48 h; method in brief: as §2
[15] = test system: T47D; test: Antiproliferative activity against human T47D cells after 48 hrs; type: functional; method in brief: as §1
[16] = test system: HOP-62; test: Antiproliferative activity against human HOP62 cells after 48 hrs; type: functional; conditions: HOP-62, 48 h; method in brief: as §2
[17] = test system: NCI-H226; test: Antiproliferative activity against human NCI-H226 cells after 48 hrs; type: functional; conditions: NCI-H226, 48 h; method in brief: as §2
[18] = test system: NCI-H23; test: Antiproliferative activity against human NCI-H23 cells after 48 hrs; type: functional; conditions: NCI-H23, 48 h; method in brief: as §2
[19] = test system: NCI-H322M; test: Antiproliferative activity against human NCI-H322M cells after 48 hrs; type: functional; method in brief: as §2
[20] = test system: NCI-H460; test: Antiproliferative activity against human NCI-H460 cells after 48 hrs; type: functional; conditions: NCI-H460, 48 h; method in brief: as §2
[21] = test system: COLO 205; test: Antiproliferative activity against human COLO205 cells after 48 hrs; type: functional; conditions: COLO 205, 48 h; method in brief: as §2
[22] = test system: HCC 2998; test: Antiproliferative activity against human HCC2998 cells after 48 hrs; type: functional; conditions: HCC 2998, 48 h; method in brief: as §2
[23] = test system: HT-29; test: Antiproliferative activity against human HT29 cells after 48 hrs; type: functional; conditions: HT-29, 48 h; method in brief: as §2
[24] = test system: SW-620; test: Antiproliferative activity against human SW620 cells after 48 hrs; type: functional; conditions: SW-620, 48 h; method in brief: as §1
[25] = test system: SF-268; test: Antiproliferative activity against human SF268 cells after 48 hrs; type: functional; conditions: SF-268, 48 h; method in brief: as §2
[26] = test system: SF-295; test: Antiproliferative activity against human SF295 cells after 48 hrs; type: functional; conditions: SF-295, 48 h; method in brief: as §2
[27] = test system: SNB-75; test: Antiproliferative activity against human SNB75 cells after 48 hrs; type: functional; conditions: SNB-75, 48 h; method in brief: as §2
[28] = test system: MCF7; test: Drug level in human MCF7 cells at 10 uM per 10^6 cells after 0.5 hrs; type: ADME, cell-based; conditions: mcf7, 0.5 h
Method in brief: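 MCF7 cells kept in RPMI 1640 with 10% fetal calf serum at 37 °C, 5% CO2, then treated with 10 μM analog. Intracellular analog measured over time by HPLC-MS in positive-ion MRM mode. Quantified against calibration curves made by spiking an artificial matrix with standards plus internal standard, using analyte/IS peak-area ratios and linear regression. Reported as pmol per 1×10^6 cells.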

[29] = test system: CCRF-CEM; test: Antiproliferative activity against human CCRF-CEM cells after 48 hrs; type: functional; method in brief: as §2
[30] = Antiproliferative activity against human […] cells after 48 hrs; type: functional; method in brief: as §2
[31] = read-out: Log LC50 (the source's name) (converted)

C[C@@H](NC(=O)CCCCCCCCCCCCCCC[n+]1ccccc1)[C@@H](O)c1ccccc1.[Br-]
GI50 [1]: 1.41 µM
CC50 [1, 31]: 5.25 µM
TGI ([1]; read-out: Log TGI (converted)): 2.75 µM
GI50 [2]: 1.58 µM
CC50 [2, 31]: 5.5 µM
TGI ([2]; read-out: Log TGI (converted)): 2.95 µM
GI50 [3]: 1.62 µM
TGI ([3]; read-out: Log TGI (converted)): 3.31 µM
GI50 [4]: 3.09 µM
CC50 [4, 31]: 60.3 µM
TGI ([4]; read-out: Log TGI (converted)): 13.5 µM
GI50 [5]: 2.63 µM
CC50 [5, 31]: 34.7 µM
TGI ([5]; read-out: Log TGI (converted)): 8.51 µM
GI50 [6]: 1.38 µM
CC50 [6, 31]: 66.1 µM
TGI ([6]; read-out: Log TGI (converted)): 30.2 µM
GI50 [7]: 1.74 µM
LC50 (50% net cell kill) [7]: 7.76 µM
TGI ([7]; read-out: Log TGI (converted)): 3.63 µM
GI50 [8]: 4.9 µM
CC50 [8, 31]: 40.7 µM
TGI ([8]; read-out: Log TGI (converted)): 15.8 µM
GI50 [9]: 19.1 µM
LC50 [9]: 93.3 µM
TGI ([9]; read-out: Log TGI (converted)): 41.7 µM
GI50 [10]: 1.38 µM
LC50 [10]: 15.1 µM
TGI ([10]; read-out: Log TGI (converted)): 3.98 µM
GI50 [11]: 3.47 µM
CC50 [11, 31]: 49 µM
TGI ([11]; read-out: Log TGI (converted)): 15.1 µM
GI50 [12]: 19.5 µM
LC50 [12]: 85.1 µM
TGI ([12]; read-out: Log TGI (converted)): 40.7 µM
GI50 [13]: 1.78 µM
LC50 [13]: 9.12 µM
TGI ([13]; read-out: Log TGI (converted)): 4.07 µM
GI50 [14]: 0.0692 µM
LC50 [14]: 3.39 µM
TGI ([14]; read-out: Log TGI (converted)): 1.07 µM
GI50 [15]: 1.55 µM
CC50 [15, 31]: > 100 µM
TGI ([15]; read-out: Log TGI (converted)): 6.46 µM
GI50 [16]: 2.69 µM
CC50 [16, 31]: 38 µM
TGI ([16]; read-out: Log TGI (converted)): 8.91 µM
GI50 [17]: 4.17 µM
CC50 [17, 31]: > 100 µM
TGI ([17]; read-out: Log TGI (converted)): 22.9 µM
GI50 [18]: 2.95 µM
CC50 [18, 31]: 56.2 µM
TGI ([18]; read-out: Log TGI (converted)): 11.7 µM
GI50 [19]: 11 µM
CC50 [19, 31]: 49 µM
TGI ([19]; read-out: Log TGI (converted)): 22.9 µM
GI50 [20]: 2.95 µM
CC50 [20, 31]: > 100 µM
TGI ([20]; read-out: Log TGI (converted)): 11.5 µM
GI50 [21]: 1.38 µM
TGI ([21]; read-out: Log TGI (converted)): 3.02 µM
GI50 [22]: 1.51 µM
CC50 [22, 31]: 6.03 µM
TGI ([22]; read-out: Log TGI (converted)): 3.02 µM
GI50 [23]: 1.58 µM
LC50 [23]: 7.59 µM
TGI ([23]; read-out: Log TGI (converted)): 3.47 µM
GI50 [24]: 4.27 µM
LC50 (concentration killing 50% of cells) [24]: 66.1 µM
TGI ([24]; read-out: Log TGI (converted)): 17.4 µM
GI50 [25]: 1.66 µM
LC50 [25]: 6.03 µM
TGI ([25]; read-out: Log TGI (converted)): 3.16 µM
GI50 [26]: 8.32 µM
LC50 [26]: 63.1 µM
TGI ([26]; read-out: Log TGI (converted)): 24 µM
GI50 [27]: 2.95 µM
CC50 [27, 31]: 9.77 µM
TGI ([27]; read-out: Log TGI (converted)): 5.37 µM
Drug uptake [28]: 800 pmol
GI50 [29]: < 0.01 µM
GI50 [30]: 2.57 µM
LC50 [30]: > 100 µM
TGI ([30]; read-out: Log TGI (converted)): 8.71 µM
